Ten compounds from ChEMBL document CHEMBL4359929, “Piperidine and piperazine inhibitors of fatty acid amide hydrolase targeting excitotoxic pathology” (Bioorg Med Chem, 2019) can be followed below.

The structures appear in SMILES notation. Calls of active or inactive are those of the source. The calls are words filed in the database; no cut-off is given here. A value given as a limit tells only on which side of the number the result lay.

For orientation: IC50 means the point on the concentration scale where inhibition reaches its midpoint.

The target in test [1] is T1, Fatty-acid amide hydrolase 1 (Homo sapiens, UniProt O00519).
T1 sequence (O00519 whole entry): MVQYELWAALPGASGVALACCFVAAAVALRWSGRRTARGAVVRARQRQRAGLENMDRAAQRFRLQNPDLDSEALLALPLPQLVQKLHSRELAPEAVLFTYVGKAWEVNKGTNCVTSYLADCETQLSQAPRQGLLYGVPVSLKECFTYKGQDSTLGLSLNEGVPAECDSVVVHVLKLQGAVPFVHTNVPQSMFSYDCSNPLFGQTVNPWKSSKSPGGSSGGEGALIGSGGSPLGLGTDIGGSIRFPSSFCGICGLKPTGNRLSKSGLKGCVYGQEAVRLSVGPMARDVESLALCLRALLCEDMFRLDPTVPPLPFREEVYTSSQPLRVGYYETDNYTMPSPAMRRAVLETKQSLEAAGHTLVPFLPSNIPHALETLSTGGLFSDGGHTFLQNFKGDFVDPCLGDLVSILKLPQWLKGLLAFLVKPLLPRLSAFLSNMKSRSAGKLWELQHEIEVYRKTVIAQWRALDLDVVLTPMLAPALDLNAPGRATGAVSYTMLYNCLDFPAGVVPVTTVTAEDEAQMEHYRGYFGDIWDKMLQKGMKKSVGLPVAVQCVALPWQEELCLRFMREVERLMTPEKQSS
Briefly: Inhibition of human recombinant MBP-tagged FAAH expressed in Escherichia coli cells using AAMCA as substrate incubated for 15 mins followed by substrate addition and measured after every 20 mins for 4 hrs by fluorescence based assay. In a few lines: (§1)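 Fluorescent enzyme assay in throughput format. Human recombinant FAAH or purified rat FAAH used arachidonoyl 7-amino-4-methylcoumarin amide as substrate; human recombinant MGL was run by a similar fluorometric procedure.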

Test [2] addresses T2, Fatty-acid amide hydrolase 1 (Rattus norvegicus, UniProt P97612).
T2 sequence (P97612 whole entry): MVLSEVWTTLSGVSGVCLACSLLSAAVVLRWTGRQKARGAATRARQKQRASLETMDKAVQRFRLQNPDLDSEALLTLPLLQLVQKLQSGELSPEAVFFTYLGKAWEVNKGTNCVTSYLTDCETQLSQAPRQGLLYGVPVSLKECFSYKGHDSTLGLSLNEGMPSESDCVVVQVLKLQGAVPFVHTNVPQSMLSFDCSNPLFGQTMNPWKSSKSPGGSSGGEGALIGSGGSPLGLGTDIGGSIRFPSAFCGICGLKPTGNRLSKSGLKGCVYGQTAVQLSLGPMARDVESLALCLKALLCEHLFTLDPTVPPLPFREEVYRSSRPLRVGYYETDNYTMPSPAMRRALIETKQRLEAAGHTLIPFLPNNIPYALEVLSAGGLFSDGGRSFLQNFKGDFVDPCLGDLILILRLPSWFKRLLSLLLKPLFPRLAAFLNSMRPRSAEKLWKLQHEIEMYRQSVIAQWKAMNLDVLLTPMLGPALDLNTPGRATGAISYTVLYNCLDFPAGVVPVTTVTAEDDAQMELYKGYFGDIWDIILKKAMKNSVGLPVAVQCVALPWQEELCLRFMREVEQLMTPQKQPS
The test can be described thus: Inhibition of rat recombinant His/GST-tagged FAAH expressed in Escherichia coli cells using AAMCA as substrate incubated for 15 mins followed by substrate addition and measured after every 20 mins for 4 hrs by fluorescence based assay. Put shortly: as §1

In test [3] the target is T3, Monoglyceride lipase (Homo sapiens, UniProt Q99685).
T3 sequence (Q99685 whole entry): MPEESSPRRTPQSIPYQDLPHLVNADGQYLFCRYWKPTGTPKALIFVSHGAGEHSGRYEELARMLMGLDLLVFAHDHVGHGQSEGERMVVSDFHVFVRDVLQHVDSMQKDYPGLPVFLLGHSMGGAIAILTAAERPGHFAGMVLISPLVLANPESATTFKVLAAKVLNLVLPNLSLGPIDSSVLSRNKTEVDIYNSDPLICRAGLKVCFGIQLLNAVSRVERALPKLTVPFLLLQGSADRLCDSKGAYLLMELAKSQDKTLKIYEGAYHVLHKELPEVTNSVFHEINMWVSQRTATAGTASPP
The test can be described thus: Inhibition of human recombinant His-tagged MGL expressed in Escherichia coli BL21 DE3 cells using AHMMCE as substrate preincubated with enzyme for 15 mins followed by substrate addition and measured after every 15 mins for 3 hrs by fluorescence based assay. In a few lines: as §1

The species named for test [4] is Homo sapiens. Briefly: Selectivity ratio of IC50 for human recombinant His-tagged MGL expressed in Escherichia coli BL21 DE3 cells to IC50 for human recombinant MBP-tagged FAAH expressed in Escherichia coli cells by fluorescence based assay.
The species named for test [5] is Homo sapiens. The test can be described thus: Selectivity ratio of IC50 for human full length ABHD6 expressed in Escherichia coli cells to IC50 for human recombinant MBP-tagged FAAH expressed in Escherichia coli cells by fluorescence based assay.
Test [6] deals with Cannabinoid receptor 1 (Rattus norvegicus) (UniProt P20272). The test can be described thus: Displacement of [3H]CP55940 from CB1 receptor in rat brain by competition-equilibrium binding analysis. The class given is tissue-based. Put shortly:
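Rat brain membranes as CB1 source; competition-equilibrium binding against [3H]CP-55,940.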
Background: Loss of bound radioactivity is the signal in a displacement assay; it reports binding, not function.
Target sequence in this assay (P20272 whole entry): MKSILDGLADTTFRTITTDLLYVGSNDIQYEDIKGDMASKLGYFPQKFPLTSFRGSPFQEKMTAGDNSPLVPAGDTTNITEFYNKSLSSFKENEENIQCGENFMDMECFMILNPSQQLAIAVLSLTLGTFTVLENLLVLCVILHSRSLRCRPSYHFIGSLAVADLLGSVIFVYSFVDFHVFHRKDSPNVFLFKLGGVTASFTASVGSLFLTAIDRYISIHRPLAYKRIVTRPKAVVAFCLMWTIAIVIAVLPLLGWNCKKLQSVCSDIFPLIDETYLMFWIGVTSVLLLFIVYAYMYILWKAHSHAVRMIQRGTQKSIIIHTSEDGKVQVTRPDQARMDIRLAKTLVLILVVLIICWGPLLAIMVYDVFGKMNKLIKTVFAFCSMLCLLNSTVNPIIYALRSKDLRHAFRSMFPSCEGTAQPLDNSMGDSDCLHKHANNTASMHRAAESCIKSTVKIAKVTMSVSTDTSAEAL

The target of test [7] is Cannabinoid receptor 2 (Mus musculus) (UniProt P47936). The test can be described thus: Displacement of [3H]CP55940 from mouse CB2 receptor expressed in HEK293 cells by competition-equilibrium binding analysis. The format is cell-based. In a few lines:
(§2)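 HEK293 cell membranes expressing mouse or human CB2; competition-equilibrium binding against [3H]CP-55,940.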

Test [8] addresses Cannabinoid receptor 2 (Homo sapiens) (UniProt P34972). Briefly: Displacement of [3H]CP55940 from human CB2 receptor expressed in HEK293 cells by competition-equilibrium binding analysis. The class given is cell-based. Put shortly: as §2
Test [9] can be described thus: Selectivity ratio of IC50 for human recombinant His-tagged MGL expressed in Escherichia coli BL21 DE3 cells to IC50 for rat recombinant His/GST-tagged FAAH expressed in Escherichia coli cells by fluorescence based assay.
Test [10] in a line: Selectivity ratio of IC50 for human full length ABHD6 expressed in Escherichia coli cells to IC50 for rat recombinant His/GST-tagged FAAH expressed in Escherichia coli cells by fluorescence based assay.
The target of test [11] is Cannabinoid receptor 1 (Rattus norvegicus) (UniProt P20272). Briefly: Displacement of [3H]CP55940 from CB1 receptor in rat brain by competition-equilibrium binding analysis.
Target sequence in this assay (P20272 whole entry, looked up): as the sequence (P20272 whole entry) above

Chain of Cannabinoid receptor 2 (Mus musculus) (P47936 whole entry): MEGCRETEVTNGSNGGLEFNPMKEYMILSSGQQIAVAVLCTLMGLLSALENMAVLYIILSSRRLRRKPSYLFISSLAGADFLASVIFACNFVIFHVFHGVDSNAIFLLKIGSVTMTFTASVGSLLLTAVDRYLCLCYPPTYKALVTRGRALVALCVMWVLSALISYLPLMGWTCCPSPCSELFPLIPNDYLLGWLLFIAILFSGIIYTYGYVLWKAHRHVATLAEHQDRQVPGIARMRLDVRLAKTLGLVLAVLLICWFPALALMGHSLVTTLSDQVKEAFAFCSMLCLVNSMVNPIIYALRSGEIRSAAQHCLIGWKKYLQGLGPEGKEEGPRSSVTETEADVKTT
Chain of Cannabinoid receptor 2 (Homo sapiens) (P34972 whole entry): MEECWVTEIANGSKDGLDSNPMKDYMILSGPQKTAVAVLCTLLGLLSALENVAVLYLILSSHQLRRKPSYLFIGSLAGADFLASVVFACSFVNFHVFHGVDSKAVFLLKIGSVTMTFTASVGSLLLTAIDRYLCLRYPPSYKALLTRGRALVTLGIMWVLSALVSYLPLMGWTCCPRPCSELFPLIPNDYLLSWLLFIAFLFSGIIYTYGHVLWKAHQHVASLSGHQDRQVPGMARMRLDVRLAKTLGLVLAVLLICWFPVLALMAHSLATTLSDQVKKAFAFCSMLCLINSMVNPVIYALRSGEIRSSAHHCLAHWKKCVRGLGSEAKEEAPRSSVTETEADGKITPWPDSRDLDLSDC

`O=C(Oc1cccc(N2CCS(=O)(=O)CC2)c1)N1CCN(c2ccc(F)cc2)CC1`: the IC50 in test [1] is 20.5 nM; in test [2] it was 12.5 nM; in test [3], above 1000 nM. The Ratio IC50 in test [4], in test [5], in [9] and in test [10] was above 1000 each time. Further, the outcome in test [6], in test [7], in test [8] and in test [11] was inactive.

In the case of `C[C@H]1CN(c2ccc(F)cc2)CCN1C(=O)Oc1cccc(N2CCS(=O)(=O)CC2)c1`, the IC50 is 72.9 nM in [1], 40.5 nM in test [2] and above 1000 nM in test [3]. Moreover, the Ratio IC50 in [4], in [5], in [9] and in [10] was above 1000 in each case. The result in [6], in test [7], in test [8] and in test [11] was inactive.

With `O=C(Oc1cccc(N2CCS(=O)(=O)CC2)c1)N1CCC(c2ccncc2)CC1`, the IC50 in test [1] is 132 nM; in test [2] it was 75.5 nM; in test [3] it was above 1000 nM. The Ratio IC50 in test [4], in test [5], in [9] and in test [10] was above 1000 in each case. Further, the result in test [6], in test [7], in test [8] and in test [11] was inactive.

As for `O=C(Oc1cccc(N2CCS(=O)(=O)CC2)c1)N1CCC(O)(c2ccccc2)CC1`, the IC50 was 172 nM in test [1], 78.1 nM in test [2] and above 1000 nM in test [3]. Besides, the Ratio IC50 in [4], in [5], in [9] and in [10] was above 1000 each time. The outcome in test [6], in test [7], in test [8] and in [11] was inactive.

Consider `O=C(Oc1cccc(N2CCS(=O)(=O)CC2)c1)N1CCN(c2ccccn2)CC1`, for which the IC50 in test [2] is 102 nM; in test [3], above 1000 nM. The Ratio IC50 in [4], in test [5], in test [9] and in test [10] was above 1000 each time. The result in test [6], in [7], in [8] and in [11] was inactive.

Regarding `Cc1ccccc1C1CCN(C(=O)Oc2cccc(N3CCS(=O)(=O)CC3)c2)CC1`, the IC50 in [1] is 15.9 nM; in [2], 10.3 nM; in test [3], above 1000 nM. Further, the Ratio IC50 in test [4], in [5], in test [9] and in test [10] was above 1000 throughout. Besides, the outcome in [6], in test [7], in [8] and in [11] was inactive.

As for `CN(C)c1ccc(C2CCN(C(=O)Oc3cccc(N4CCOCC4)c3)CC2)cc1`, the figures for the IC50 in [1], in test [2] and in test [3] were 31 nM, 14.7 nM and above 1000 nM, respectively. The Ratio IC50 in test [4], in test [5], in test [9] and in test [10] was above 1000 each time. Further, the outcome in test [6], in [7], in test [8] and in test [11] was inactive.

As for `N#Cc1ccc(N2CCN(C(=O)Oc3cccc(N4CCS(=O)(=O)CC4)c3)CC2)cc1`, the IC50 in [1] is 89.3 nM; in test [2] it was 62.7 nM; in test [3] it was above 1000 nM. In addition, the Ratio IC50 in test [4], in [5], in test [9] and in [10] was above 1000 throughout. Further, the result in [6], in test [7], in test [8] and in [11] was inactive.

For the compound `Cc1noc(C2CCN(C(=O)Oc3cccc(N4CCS(=O)(=O)CC4)c3)CC2)n1`, the IC50 in test [1] is 147 nM; in [2], 120 nM; in [3] it was above 1000 nM. Besides, the Ratio IC50 in [4], in test [5], in test [9] and in test [10] was above 1000 each time. Moreover, the result in [6], in [7], in test [8] and in test [11] was inactive.

As to `O=C(Oc1cccc(N2CCS(=O)(=O)CC2)c1)N1C[C@H]2C[C@@H]1CN2c1ccc(F)cc1`, the results for the IC50 in [1], in [2] and in test [3] were 20.3 nM, 17.1 nM and above 1000 nM, respectively. Also, the Ratio IC50 in test [4], in test [5], in test [9] and in test [10] was above 1000 each time. For the same compound, the result in [6], in test [7], in [8] and in test [11] was inactive.
